ChEMBL document CHEMBL3120154, “2-[N-Alkyl(R-phenyl)-aminomethyl]-3-phenyl-7-trifluoromethylquinoxalines as anticancer agents inhibitors of folate enzymes” (Eur J Med Chem, 2014)

Assays:
Type in all cases: functional
MDA-MB-231 = test: Cytotoxicity against human MDA-MB-231 cells at 10^-4 M after 48 hrs by SRB assay; conditions: MDA-MB-231, 48 h, read-out: GI
Procedure, shortened: (§1)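 Run in the NCI 60-cell-line screen after a three-line prescreen. Cells got a 48 h drug exposure; viability/growth was estimated with the sulforhodamine B protein assay. Growth inhibition (I%) was recorded at 100, 10, 1, 0.1 and 0.01 micromolar. Percent growth is relative to untreated control cells, and negative values indicate cell kill.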

TK-10 = test: Cytotoxicity against human TK10 cells at 10^-4 M after 48 hrs by SRB assay; conditions: TK-10, 48 h, read-out: GI
Procedure, shortened: (§2)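 Second-stage screen in the 60-cell-line human tumor panel at NCI, over a 5-log range (100, 10, 1, 0.1, 0.01 micromolar). Cells were exposed to drug for 48 h and growth was estimated with a sulforhodamine B protein stain. The value is percent growth inhibition at each concentration.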

OVCAR-8 = test: Cytotoxicity against human OVCAR8 cells at 10^-4 M after 48 hrs by SRB assay; conditions: OVCAR-8, 48 h, read-out: GI; procedure, shortened: as §2
BT-549 = test: Cytotoxicity against human BT549 cells at 10^-4 M after 48 hrs by SRB assay; conditions: BT-549, 48 h, read-out: GI
Procedure, shortened: (§3)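 Run by NCI on its 60-line human tumor cell panel, after a three-cell-line prescreen. Cells were exposed to drug for 48 h over a 5-log range: 100, 10, 1, 0.1 and 0.01 micromolar. Growth was estimated by sulforhodamine B (SRB) protein staining. Percent growth inhibition (I%) was recorded at each concentration relative to untreated control cells.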

SW-620 = test: Cytotoxicity against human SW620 cells at 10^-4 M after 48 hrs by SRB assay; conditions: SW-620, 48 h, read-out: GI; procedure, shortened: as §2
[1] = Cytotoxicity against human UO31 cells at 10^-4 M after 48 hrs by SRB assay; conditions: UO-31, 48 h, read-out: GI; procedure, shortened: as §2
NCI-H522 = test: Cytotoxicity against human NCI-H522 cells at 10^-4 M after 48 hrs by SRB assay; conditions: NCI-H522, 48 h, read-out: GI; procedure, shortened: as §1
[2] = Cytotoxicity against human UACC257 cells at 10^-4 M after 48 hrs by SRB assay; conditions: UACC-257, 48 h, read-out: GI; procedure, shortened: as §2
NCI-H460 = test: Cytotoxicity against human NCI-H460 cells at 10^-4 M after 48 hrs by SRB assay; conditions: NCI-H460, 48 h, read-out: GI; procedure, shortened: as §1
NCI-H23 = test: Cytotoxicity against human NCI-H23 cells at 10^-4 M after 48 hrs by SRB assay; conditions: NCI-H23, 48 h, read-out: GI; procedure, shortened: as §1
SF-268 [3] = test: Cytotoxicity against human SF268 cells assessed as cell growth at 10^-4 M after 48 hrs by alamar blue assay relative to untreated control; conditions: SF-268, 48 h, read-out: Activity
Procedure, shortened: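 Three-cell-line prescreen at NCI. Each line was seeded and pre-incubated, then given a single concentration (10^-4 or 10^-5 M) and incubated for 48 h. The end-point was alamar blue. The value is percent growth of treated cells versus untreated control cells, with negative numbers indicating cell kill.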

HOP-92 = test: Cytotoxicity against human HOP92 cells at 10^-4 M after 48 hrs by SRB assay; conditions: HOP-92, 48 h, read-out: GI; procedure, shortened: as §3
CCRF-CEM = test: Cytotoxicity against human CCRF-CEM cells at 10^-4 M after 48 hrs by SRB assay; conditions: read-out: GI; procedure, shortened: as §3
UACC-62 = test: Cytotoxicity against human UACC62 cells at 10^-4 M after 48 hrs by SRB assay; conditions: UACC-62, 48 h, read-out: GI; procedure, shortened: as §2
CAKI-1 = test: Cytotoxicity against human Caki1 cells at 10^-4 M after 48 hrs by SRB assay; conditions: CAKI-1, 48 h, read-out: GI; procedure, shortened: as §3
SK-MEL-5 = test: Cytotoxicity against human SK-MEL-5 cells at 10^-4 M after 48 hrs by SRB assay; conditions: SK-MEL-5, 48 h, read-out: GI; procedure, shortened: as §2
SF-268 [4] = test: Cytotoxicity against human SF268 cells at 10^-4 M after 48 hrs by SRB assay; conditions: SF-268, 48 h, read-out: GI; procedure, shortened: as §2
MDA-MB-435 = test: Cytotoxicity against human MDA-MB-435 cells at 10^-4 M after 48 hrs by SRB assay; conditions: MDA-MB-435, 48 h, read-out: GI; procedure, shortened: as §1
NCI-H226 = test: Cytotoxicity against human NCI-H226 cells at 10^-4 M after 48 hrs by SRB assay; conditions: NCI-H226, 48 h, read-out: GI; procedure, shortened: as §1
RXF 393 = test: Cytotoxicity against human RXF393 cells at 10^-4 M after 48 hrs by SRB assay; conditions: RXF 393, 48 h, read-out: GI; procedure, shortened: as §2
786-0 = test: Cytotoxicity against human 786-0 cells at 10^-4 M after 48 hrs by SRB assay; conditions: 786-0, 48 h, read-out: GI; procedure, shortened: as §3
HOP-62 = test: Cytotoxicity against human HOP62 cells at 10^-4 M after 48 hrs by SRB assay; conditions: HOP-62, 48 h, read-out: GI; procedure, shortened: as §3
DU-145 = test: Cytotoxicity against human DU145 cells at 10^-4 M after 48 hrs by SRB assay; conditions: DU-145, 48 h, read-out: GI; procedure, shortened: as §3
HT-29 = test: Cytotoxicity against human HT-29 cells at 10^-4 M after 48 hrs by SRB assay; conditions: HT-29, 48 h, read-out: GI; procedure, shortened: as §3
NCI-H322M = test: Cytotoxicity against human NCI-H322M cells at 10^-4 M after 48 hrs by SRB assay; conditions: read-out: GI; procedure, shortened: as §1
RPMI-8226 = test: Cytotoxicity against human RPMI8226 cells at 10^-4 M after 48 hrs by SRB assay; conditions: RPMI-8226, 48 h, read-out: GI; procedure, shortened: as §2
Malme-3M = test: Cytotoxicity against human MALME-3M cells at 10^-4 M after 48 hrs by SRB assay; conditions: read-out: GI; procedure, shortened: as §1
T47D = test: Cytotoxicity against human T47D cells at 10^-4 M after 48 hrs by SRB assay; conditions: read-out: GI; procedure, shortened: as §2
M14 = test: Cytotoxicity against human M14 cells at 10^-4 M after 48 hrs by SRB assay; conditions: M14, 48 h, read-out: GI; procedure, shortened: as §1
A549 = test: Cytotoxicity against human A549 cells at 10^-4 M after 48 hrs by SRB assay; conditions: A549, 48 h, read-out: GI; procedure, shortened: as §3
[5] = Cytotoxicity against human EKVX cells at 10^-4 M after 48 hrs by SRB assay; conditions: read-out: GI; procedure, shortened: as §3
[6] = Cytotoxicity against human OVCAR5 cells at 10^-4 M after 48 hrs by SRB assay; conditions: OVCAR-5, 48 h, read-out: GI; procedure, shortened: as §2
K562 = test: Cytotoxicity against human K562 cells at 10^-4 M after 48 hrs by SRB assay; conditions: K562, 48 h, read-out: GI; procedure, shortened: as §1
HCC 2998 = test: Cytotoxicity against human HCC2998 cells at 10^-4 M after 48 hrs by SRB assay; conditions: HCC 2998, 48 h, read-out: GI; procedure, shortened: as §3

Row | Compound | inhibition of growth at 100 µM (MDA-MB-231) | inhibition of growth at 100 µM (TK-10) | inhibition of growth at 100 µM (OVCAR-8) | inhibition of growth at 100 µM (BT-549) | inhibition of growth at 100 µM (SW-620) | inhibition of growth at 100 µM [1] | inhibition of growth at 100 µM (NCI-H522) | inhibition of growth at 100 µM [2] | inhibition of growth at 100 µM (NCI-H460) | inhibition of growth at 100 µM (NCI-H23) | growth at 100 µM (SF-268 [3]) | inhibition of growth at 100 µM (HOP-92) | inhibition of growth at 100 µM (CCRF-CEM) | inhibition of growth at 100 µM (UACC-62) | inhibition of growth at 100 µM (SK-MEL-5) | inhibition of growth at 100 µM (SF-268 [4]) | inhibition of growth at 100 µM (MDA-MB-435) | inhibition of growth at 100 µM (NCI-H226) | inhibition of growth at 100 µM (RXF 393) | inhibition of growth at 100 µM (786-0) | further results
1 | C#CCN(Cc1nc2cc(C(F)(F)F)ccc2nc1-c1ccccc1)c1ccc(C)cc1 | 163% | 181% | 77% | 104% | 79% | 167% | 134% | 110% | 96% | 196% | 89% | 93% | < 40% | 188% | 158% | 76% | 149% | 145% | 137% | 184% | inhibition of growth at 100 µM (CAKI-1): 147%; inhibition of growth at 100 µM (HOP-62): 199%; inhibition of growth at 100 µM (DU-145): 40%; inhibition of growth at 100 µM (HT-29): 200%; inhibition of growth at 100 µM (NCI-H322M): 180%; inhibition of growth at 100 µM (RPMI-8226): 44%; inhibition of growth at 100 µM (Malme-3M): 160%; inhibition of growth at 100 µM (T47D): 172%; inhibition of growth at 100 µM (M14): 186%; inhibition of growth at 100 µM (A549): 84%; inhibition of growth at 100 µM [5]: 56%; inhibition of growth at 100 µM [6]: 200%
2 | C#CCN(Cc1nc2cc(C(F)(F)F)ccc2nc1-c1ccccc1)c1ccc(F)c(F)c1 | 90% | 48% | 98% | 67% | 82% | 73% | 85% | 146% | 90% | 52% | 95% | 63% | 98% | 73% | 144% | 91% | 81% | 51% | 103% | 44% | inhibition of growth at 100 µM (K562): 78%; inhibition of growth at 100 µM (HCC 2998): 102%; inhibition of growth at 100 µM (HOP-62): < 40%; inhibition of growth at 100 µM (DU-145): 78%; inhibition of growth at 100 µM (HT-29): 70%; inhibition of growth at 100 µM (RPMI-8226): 107%; inhibition of growth at 100 µM (T47D): 61%; inhibition of growth at 100 µM (M14): 41%; inhibition of growth at 100 µM (A549): 107%; inhibition of growth at 100 µM [5]: 123%; inhibition of growth at 100 µM [6]: < 40%
3 | C#CCN(Cc1nc2cc(C(F)(F)F)ccc2nc1-c1ccccc1)c1ccc(F)cc1 | 129% | 123% | 96% | 77% | 93% | 83% | 93% | 119% | 94% | 31% | 90% | 106% | 94% | 96% | 180% | 82% | 87% | 71% | 89% | 132% | inhibition of growth at 100 µM (K562): 89%; inhibition of growth at 100 µM (CAKI-1): 110%; inhibition of growth at 100 µM (DU-145): 82%; inhibition of growth at 100 µM (HT-29): 80%; inhibition of growth at 100 µM (NCI-H322M): 123%; inhibition of growth at 100 µM (RPMI-8226): 117%; inhibition of growth at 100 µM (Malme-3M): 129%; inhibition of growth at 100 µM (T47D): 90%; inhibition of growth at 100 µM (M14): 71%; inhibition of growth at 100 µM (A549): 123%; inhibition of growth at 100 µM [5]: 120%; inhibition of growth at 100 µM [6]: 56%
